ChEMBL document CHEMBL4665664, “Discovery of Orally Active Hydroxyethylamine Based SPPL2a Inhibitors” (ACS Med Chem Lett, 2019)
Converted amounts (≈) assume the structure as drawn. Values belong to the molecule of their own block, whether it stands above or below them. The source made the active and inactive calls. No cut-off for these calls is given here.

Key:
Gamma-secretase = experiment: Inhibition of gamma-secretase (unknown origin) expressed in HEK293 cells cotransfected with Notch1-VP16-GAL4 fusion and Gal4 luciferase reporter plasmid incubated for 24 hrs by luciferase reporter gene assay luminescence assay; type: cell-based, Homo sapiens
Mus musculus = experiment: In vivo inhibition of SPPL2a in mouse assessed as increase in CD74/p8 NTF accumulation in splenocytes lysates at 100 mg/kg, po administered as single dose and measured after 4 hrs post-dosing by western blot analysis; conditions: Lysate
[1] = Equilibrium solubility of the compound in DMSO solution at pH 6.8 by saturation shake flask method; type: physicochemical
Summary of the method: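 Equilibrium solubility by saturation shake-flask at pH 6.8, starting from DMSO solution.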

[2] = Lipophilicity, logD of the compound in octanol-buffer at pH 7.4 by shake-flask equilibrium based LC/MS/MS analysis; type: physicochemical
Summary of the method: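 log D determined at pH 7.4 by rapid-throughput octanol/buffer 96-well shake-flask equilibration, with LC/MS/MS quantification.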

[3] = target: T1, Signal peptide peptidase-like 2A (Homo sapiens, UniProt Q8TCT8); experiment: Inhibition of human SPPL2a expressed in HEK293 cells cotransfected with Gal4 luciferase reporter plasmid and VP16-TNFalpha(1-76)-NTF incubated for 24 hrs by luciferase reporter gene assay based luminescence assay; type: cell-based
T1 sequence (Q8TCT8 whole entry): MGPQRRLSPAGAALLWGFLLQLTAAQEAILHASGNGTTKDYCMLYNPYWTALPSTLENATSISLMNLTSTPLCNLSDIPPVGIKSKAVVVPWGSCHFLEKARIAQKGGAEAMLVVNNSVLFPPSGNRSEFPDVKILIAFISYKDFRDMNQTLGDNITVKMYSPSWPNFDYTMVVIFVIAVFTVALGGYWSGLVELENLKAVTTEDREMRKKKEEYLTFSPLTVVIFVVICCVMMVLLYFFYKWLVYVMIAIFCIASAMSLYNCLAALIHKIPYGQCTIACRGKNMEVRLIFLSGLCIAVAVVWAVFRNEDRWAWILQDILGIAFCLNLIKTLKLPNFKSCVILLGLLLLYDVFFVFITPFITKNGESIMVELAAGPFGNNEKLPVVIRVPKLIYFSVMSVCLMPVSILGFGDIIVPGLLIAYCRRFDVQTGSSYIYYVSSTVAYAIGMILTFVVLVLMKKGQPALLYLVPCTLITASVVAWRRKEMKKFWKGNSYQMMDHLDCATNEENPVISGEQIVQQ

Beta-secretase 1 = Beta-secretase 1 (Homo sapiens, UniProt P56817); experiment: Inhibition of human BACE1 (46 to 435 residues) expressed in baculovirus infected insect cells using Ac-C(PT14)EVNLDAEWK-NH2 as substrate preincubated for 1 hr followed by substrate addition and measured after 1 hr by fluorescence based assay
Chain of Beta-secretase 1 (P56817 whole entry, the tested form may be a part): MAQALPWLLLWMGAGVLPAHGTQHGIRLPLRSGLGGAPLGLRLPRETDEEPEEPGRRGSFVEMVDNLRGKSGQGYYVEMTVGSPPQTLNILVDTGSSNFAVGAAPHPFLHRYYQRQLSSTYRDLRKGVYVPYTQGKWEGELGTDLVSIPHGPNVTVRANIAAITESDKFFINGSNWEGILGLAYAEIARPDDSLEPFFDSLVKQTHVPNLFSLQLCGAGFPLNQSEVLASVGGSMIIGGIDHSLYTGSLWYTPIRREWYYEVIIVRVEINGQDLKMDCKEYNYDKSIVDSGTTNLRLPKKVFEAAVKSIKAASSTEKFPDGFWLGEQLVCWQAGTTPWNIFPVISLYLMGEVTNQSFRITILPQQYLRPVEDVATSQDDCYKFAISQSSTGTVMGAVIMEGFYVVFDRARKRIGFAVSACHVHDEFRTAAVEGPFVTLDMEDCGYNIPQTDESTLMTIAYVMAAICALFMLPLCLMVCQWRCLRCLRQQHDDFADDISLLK

Beta-secretase 2 = target: T2, Beta-secretase 2 (Homo sapiens, UniProt Q9Y5Z0); experiment: Inhibition of human BACE2 (63 to 466 residues) expressed in baculovirus infected insect cells using Ac-C(PT14)EVNLDAEWK-NH2 as substrate preincubated for 1 hr followed by substrate addition and measured after 1 hr by fluorescence based assay
T2 sequence (Q9Y5Z0 whole entry): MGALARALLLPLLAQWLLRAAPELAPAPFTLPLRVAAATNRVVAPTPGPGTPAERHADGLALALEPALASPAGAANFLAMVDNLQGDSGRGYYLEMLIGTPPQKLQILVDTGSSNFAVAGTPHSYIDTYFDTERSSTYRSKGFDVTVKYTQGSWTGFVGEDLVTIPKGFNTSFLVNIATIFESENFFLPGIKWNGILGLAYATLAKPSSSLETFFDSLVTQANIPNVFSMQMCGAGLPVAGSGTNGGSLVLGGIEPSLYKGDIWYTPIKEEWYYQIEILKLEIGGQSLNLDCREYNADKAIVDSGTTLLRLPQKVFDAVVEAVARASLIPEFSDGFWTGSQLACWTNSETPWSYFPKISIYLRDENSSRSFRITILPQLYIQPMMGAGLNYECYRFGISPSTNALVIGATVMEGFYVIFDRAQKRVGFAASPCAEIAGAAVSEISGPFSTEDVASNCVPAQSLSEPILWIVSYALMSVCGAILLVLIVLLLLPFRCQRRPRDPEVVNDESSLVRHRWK

Cathepsin E = target: T3, Cathepsin E (Homo sapiens, UniProt P14091); experiment: Inhibition of human cathepsin E isoform 1 (19 to 401 residues) expressed in Escherichia coli using R-C(PT14)KPILFFRLGWR-OH as substrate preincubated for 1 hr followed by substrate addition and measured after 1 hr by fluorescence based assay
T3 sequence (P14091 whole entry): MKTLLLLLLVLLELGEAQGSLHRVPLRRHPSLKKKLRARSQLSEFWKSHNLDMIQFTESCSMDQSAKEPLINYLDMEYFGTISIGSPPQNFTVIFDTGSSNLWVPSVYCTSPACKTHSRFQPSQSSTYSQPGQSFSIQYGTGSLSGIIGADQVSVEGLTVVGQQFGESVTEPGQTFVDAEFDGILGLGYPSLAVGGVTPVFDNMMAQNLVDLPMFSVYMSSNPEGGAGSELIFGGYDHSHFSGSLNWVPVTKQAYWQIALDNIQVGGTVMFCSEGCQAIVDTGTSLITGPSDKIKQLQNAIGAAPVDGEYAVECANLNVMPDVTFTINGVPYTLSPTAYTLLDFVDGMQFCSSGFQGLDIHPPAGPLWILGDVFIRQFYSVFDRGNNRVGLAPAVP

Renin = target: T4, Renin (Homo sapiens, UniProt P00797); experiment: Inhibition of human renin (67 to 406 residues) expressed in CHO cells using KHPWHLVIHT-C(PT14)-K as substrate preincubated for 1 hr followed by substrate addition and measured after 1 hr by fluorescence based assay
T4 sequence (P00797 whole entry): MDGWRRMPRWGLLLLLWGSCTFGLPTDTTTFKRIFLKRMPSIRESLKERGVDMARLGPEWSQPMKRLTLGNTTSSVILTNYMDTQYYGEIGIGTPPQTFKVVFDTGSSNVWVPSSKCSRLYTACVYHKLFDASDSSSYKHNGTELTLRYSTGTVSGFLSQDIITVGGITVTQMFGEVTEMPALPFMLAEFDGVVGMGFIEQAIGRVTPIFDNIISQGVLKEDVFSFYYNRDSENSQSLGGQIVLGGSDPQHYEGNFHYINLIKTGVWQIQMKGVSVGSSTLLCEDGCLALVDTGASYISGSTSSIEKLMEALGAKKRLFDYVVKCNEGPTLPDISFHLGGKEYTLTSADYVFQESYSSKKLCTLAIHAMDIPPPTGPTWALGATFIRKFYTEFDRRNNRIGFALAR

Cathepsin D = Cathepsin D (Homo sapiens, UniProt P07339); experiment: Inhibition of human cathepsin D (1 to 412 residues) expressed in baculovirus infected insect cells using R-C(PT14)-KPILFFRLGWR-OH as substrate preincubated for 1 hr followed by substrate addition and measured after 1 hr by fluorescence based assay
Chain of Cathepsin D (P07339 65-162 limits assumed): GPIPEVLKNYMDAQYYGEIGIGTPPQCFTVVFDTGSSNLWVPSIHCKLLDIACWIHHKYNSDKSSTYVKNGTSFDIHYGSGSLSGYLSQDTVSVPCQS
Chain of Cathepsin D (P07339 169-412 limits assumed): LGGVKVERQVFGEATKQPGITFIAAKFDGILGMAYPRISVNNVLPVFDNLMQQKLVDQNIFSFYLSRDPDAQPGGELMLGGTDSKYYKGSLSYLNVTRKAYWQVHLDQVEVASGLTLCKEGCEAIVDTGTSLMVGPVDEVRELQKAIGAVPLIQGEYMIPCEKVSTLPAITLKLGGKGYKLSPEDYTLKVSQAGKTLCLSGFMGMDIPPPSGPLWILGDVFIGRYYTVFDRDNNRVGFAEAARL

SMILES: N[C@@H](c1ccccc1)[C@@H](O)CN(Cc1ccccc1)S(=O)(=O)c1ccc(Cl)c(Cl)c1
IC50 (Gamma-secretase): 3.4 µM

SMILES: C[C@H](NC(=O)[C@@H](O)c1cc(F)cc(F)c1)C(=O)N[C@@H]1C(=O)N(C)c2ccccc2-c2ccccc21
inhibition (Mus musculus): Active

SMILES: CC(C)CN(C[C@H](O)[C@@H](N)Cc1ccccc1)S(=O)(=O)c1ccc(Cl)c(Cl)c1
solubility [1]: < 2 µg/mL
logD [2]: 3.1
IC50 [3]: 0.86 µM

SMILES: CC(C)CN(C[C@H](O)[C@H](Cc1ccccc1)NC(=O)OCc1ccccc1)S(=O)(=O)c1ccc(Cl)c(Cl)c1
solubility [1]: < 2 µg/mL
logD [2]: > 4.6
IC50 [3]: 4.3 µM

SMILES: CC(C)CN(C[C@H](O)[C@@H](N)c1ccccc1)S(=O)(=O)c1ccc(Cl)c(Cl)c1
IC50 (Gamma-secretase): 4.8 µM
solubility [1]: 34 µg/mL (≈ 78.8 µM)
IC50 (Beta-secretase 1): > 100 µM
IC50 (Beta-secretase 2): > 100 µM
IC50 (Cathepsin E): > 100 µM
IC50 (Renin): > 100 µM
IC50 (Cathepsin D): > 100 µM

SMILES: CC(C)ON(C[C@H](O)[C@@H](N)c1ccccc1)S(=O)(=O)c1ccc(Cl)c(Cl)c1
IC50 (Gamma-secretase): 5.9 µM

Results, then the molecule that gave them:

IC50 (Gamma-secretase): 3.7 µM
SMILES: CC(C)(C)c1cccc(S(=O)(=O)N(C[C@H](O)[C@@H](N)c2ccccc2)C2CCC2)c1

IC50 (Gamma-secretase): 6.4 µM
SMILES: CC1(N(C[C@H](O)[C@@H](N)c2ccccc2)S(=O)(=O)c2ccc(Cl)c(Cl)c2)CCC1

IC50 (Gamma-secretase): 2.1 µM
SMILES: N[C@@H](c1ccccc1)[C@@H](O)CN(C1CCCCCC1)S(=O)(=O)c1ccc(Cl)c(Cl)c1

IC50 (Gamma-secretase): > 10 µM
SMILES: N[C@@H](c1ccccc1)[C@@H](O)CN(C1CCC1)S(=O)(=O)c1ccc2scnc2c1

IC50 (Gamma-secretase): > 10 µM
SMILES: CC(C)(O)CN(C[C@H](O)[C@@H](N)c1ccccc1)S(=O)(=O)c1ccc(Cl)c(Cl)c1

IC50 (Gamma-secretase): > 10 µM
SMILES: N[C@@H](c1ccccc1)[C@@H](O)CN(C1COC1)S(=O)(=O)c1ccc(Cl)c(Cl)c1

IC50 (Gamma-secretase): 3.7 µM
SMILES: CC(C)(C)c1ccc(S(=O)(=O)N(C[C@H](O)[C@@H](N)c2ccccc2)C2CCC2)cc1

IC50 (Gamma-secretase): 1.8 µM
SMILES: CC1(C)CCC(C)(C)c2cc(S(=O)(=O)N(C[C@H](O)[C@@H](N)c3ccccc3)C3CCC3)ccc21

IC50 (Gamma-secretase): 5.1 µM
SMILES: N[C@@H](c1ccccc1)[C@@H](O)CN(C1CCC1)S(=O)(=O)c1ccc(Cl)c(Cl)c1
